Source: ChEMBL document CHEMBL1122752, “Nucleosides. 129. Synthesis of antiviral nucleosides: 5-alkenyl-1-(2-deoxy-2-fluoro-beta-D-arabinofuranosyl)uracils” (J Med Chem, 1984)

Experiments:
[1] = Cytotoxicity expressed as ID50 which is the concentration required for 50% growth inhibition of normal human lymphocytes.; details: read-out: ID50 (the source's name)
In short: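 Normal human lymphoblasts stimulated with PHA; drug concentration causing 50% inhibition of replication (ID50) determined; values are means of three separate experiments run in parallel.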

Vero [2] = assay: In vitro antiviral activity was determined by plaque-reduction assay in HSV-1(strain 2931) infected Vero cell monolayers; type: functional; details: Chlorocebus sabaeus, read-out: ED50 (the source's name)
In short: (§1)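 Vero cell monolayers infected with about 20–30 pfu per well (HSV-1 strain 2931 or HSV-2 strain G), 2 h incubation, then overlaid with maintenance medium containing various drug concentrations. Plaques counted after 2 days of development. ED50 (50% plaque reduction) calculated by linear regression. Values are the mean of three separate experiments run in parallel.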

Vero [3] = assay: In vitro antiviral activity was determined by plaque-reduction assay in HSV-2 (strain G) infected Vero cell monolayers; type: functional; details: Chlorocebus sabaeus, read-out: ED50 (the source's name); in short: as §1

Nc1nc(=O)n([C@@H]2O[C@H](CO)[C@@H](O)[C@H]2F)cc1I
GI50 [1]: 8.6 µM | EC50 (Vero [2]): 0.024 µM | EC50 (Vero [3]): 0.014 µM

C=Cc1cn([C@@H]2O[C@H](CO)[C@@H](O)[C@H]2F)c(=O)[nH]c1=O
GI50 [1]: > 100 µM | EC50 (Vero [2]): 0.16 µM | EC50 (Vero [3]): 0.69 µM

O=c1[nH]c(=O)n([C@H]2C[C@H](O)[C@@H](CO)O2)cc1/C=C/Br [BRIVUDINE]
EC50 (Vero [2]): 0.07 µM | EC50 (Vero [3]): 13 µM

CCc1cn([C@H]2O[C@@H](CO)[C@H](O)[C@@H]2F)c(=O)[nH]c1=O
GI50 [1]: > 100 µM | EC50 (Vero [2]): 0.24 µM | EC50 (Vero [3]): 0.65 µM

O=c1[nH]c(=O)n([C@@H]2O[C@H](CO)[C@@H](O)[C@@H]2F)cc1/C=C/Cl
GI50 [1]: > 100 µM | EC50 (Vero [2]): 0.54 µM | EC50 (Vero [3]): 6.9 µM

O=c1[nH]c(=O)n([C@@H]2O[C@H](CO)[C@@H](O)[C@@H]2F)cc1/C=C/I
GI50 [1]: > 100 µM | EC50 (Vero [2]): 1.1 µM | EC50 (Vero [3]): 17.3 µM

O=c1[nH]c(=O)n([C@H]2O[C@@H](CO)[C@H](O)[C@@H]2F)cc1/C=C/Br
GI50 [1]: > 100 µM | EC50 (Vero [2]): 0.4 µM | EC50 (Vero [3]): 13.9 µM
